From ChEMBL document CHEMBL1125448, “(Aminoalkoxy)chromones. Selective sigma receptor ligands” (J Med Chem, 1992)

Each compound was assayed against T1, D(2) dopamine receptor (Rattus norvegicus, UniProt P61169) (assay: Affinity towards dopamine receptor D2 was determined by competition studies using [3H]sulpiride in rat striatum.).
Type: tissue-based
Outline: (§1)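 Competition binding values reported as mean ± SEM of triplicate determinations, with some entries from N = 3, 4, 6 or 7 determinations.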

T1 sequence (P61169 whole entry): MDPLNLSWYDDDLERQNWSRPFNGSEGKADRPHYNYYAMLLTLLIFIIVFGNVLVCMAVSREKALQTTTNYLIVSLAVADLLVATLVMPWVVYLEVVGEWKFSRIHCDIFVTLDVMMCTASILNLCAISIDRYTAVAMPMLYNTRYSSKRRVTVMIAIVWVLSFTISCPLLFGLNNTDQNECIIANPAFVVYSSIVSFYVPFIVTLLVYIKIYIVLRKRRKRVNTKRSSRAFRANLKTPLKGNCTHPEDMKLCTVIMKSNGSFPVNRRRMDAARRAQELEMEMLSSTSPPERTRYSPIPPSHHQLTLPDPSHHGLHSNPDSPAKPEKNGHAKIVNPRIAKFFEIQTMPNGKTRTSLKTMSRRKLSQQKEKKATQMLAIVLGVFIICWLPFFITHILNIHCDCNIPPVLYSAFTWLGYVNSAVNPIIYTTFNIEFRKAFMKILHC

SMILES | Ki
O=c1cc(-c2ccccc2)oc2cc(OCCCCCCN3CCC(O)CC3)ccc12 | 6 µM
CN(C)CCCCCCCCCOc1ccc2oc(-c3ccccc3)cc(=O)c2c1 | 2.2 µM
O=c1cc(-c2ccccc2Cl)oc2ccc(OCCCCCCN3CCCCC3)cc12 | 2.2 µM
O=c1cc(C2CCC2)oc2ccc(OCCCCCCN3CCCCC3)cc12 | 5.5 µM
O=c1cc(-c2cccs2)oc2ccc(OCCCCCCN3CCCCC3)cc12 | 1.4 µM
CN(C)CCCCCOc1ccc2oc(-c3ccccc3)cc(=O)c2c1 | 8.2 µM
CC(C)Cc1cc(=O)c2cc(OCCCCCN3CCC(O)CC3)ccc2o1 | 13 µM
O=c1cc(-c2cccnc2)oc2ccc(OCCCCCCN3CCCCC3)cc12 | 2.3 µM
CN(C)CCOc1ccc2oc(-c3ccccc3)cc(=O)c2c1 | 4.5 µM
CN(C)CCCCCCCOc1ccc2oc(-c3ccccc3)cc(=O)c2c1 | 12 µM
O=c1cc(C2CCCCC2)oc2ccc(OCCCCCCN3CCOCC3)cc12 | 14 µM
O=c1cc(C2CCCC2)oc2ccc(OCCCCCCN3CCCCC3)cc12 | 3.2 µM
O=c1cc(-c2ccccc2)oc2ccc(OCCCCCCN3CCNCC3c3ncccn3)cc12 (stereo not given) | 1.3 µM
CN(C)CCCCCCCCCCOc1ccc2oc(-c3ccccc3)cc(=O)c2c1 | 2.7 µM
Cc1c(C2CCCCC2)oc2ccc(OCCCCCCN3CCC(O)CC3)cc2c1=O | 4.7 µM
CN(C)CCCCCCCCOc1ccc2oc(-c3ccccc3)cc(=O)c2c1 | 2.8 µM
CN(C)CCOc1ccc2c(=O)cc(-c3ccccc3)oc2c1 | 13 µM
O=c1cc(-c2ccncc2)oc2ccc(OCCCCCCN3CCCCC3)cc12 | 1.8 µM
O=c1cc(C2CCCCC2)oc2ccc(OCCCCCCN3CCCCC3)cc12 | 7.7 µM

The next lines start with the values.

Ki | SMILES
8.9 µM | O=c1cc(-c2ccccc2)oc2ccc(OCCCCCCCCN3CCC(O)CC3)cc12
1 µM | O=c1cc(-c2ccccc2)oc2cc(OCCCCN3CCC(O)CC3)ccc12
0.94 µM | O=c1cc(-c2ccccc2)oc2c(OCCCCCCN3CCC(O)CC3)cccc12
2.7 µM | O=c1cc(-c2ccccc2)oc2ccc(OCCCCCCN3CCC(CCO)CC3)cc12
2.4 µM | O=c1cc(-c2ccccc2)oc2cccc(OCCCCCCCN3CCC(O)CC3)c12
4 µM | O=c1cc(-c2ccccc2)oc2cc(OCCCCCCCN3CCC(O)CC3)ccc12
5.5 µM | O=c1cc(-c2ccccc2)oc2ccc(OCCCCCCN3CCCC(O)C3)cc12 (stereo not given)
3.4 µM | O=c1cc(-c2ccccc2)oc2ccc(OCCCN3CCC(O)CC3)cc12
6.8 µM | O=c1cc(-c2ccccc2)oc2ccc(OCCCCN3CCC(O)CC3)cc12
3.7 µM | O=c1cc(-c2ccccc2)oc2ccc(OCCCCCCN3CCC(O)CC3)cc12
5.9 µM | O=c1cc(-c2ccccc2)oc2cc(OCCCCCN3CCC(O)CC3)ccc12
0.57 µM | CC1CCN(CCCCCCOc2ccc3oc(-c4ccccc4)cc(=O)c3c2)CC1
4.2 µM | CN(C)CCCCOc1ccc2oc(-c3ccccc3)cc(=O)c2c1
6.5 µM | O=c1cc(-c2ccccc2)oc2ccc(OCCCCCCCN3CCC(O)CC3)cc12
2.8 µM | O=c1cc(-c2ccccc2)oc2cc(OCCCCCCCCN3CCC(O)CC3)ccc12
2.3 µM | O=c1cc(-c2ccccc2)oc2ccc(OCCCCCCN3CCCC3)cc12
5.1 µM | O=c1cc(-c2ccccc2)oc2ccc(OCCCCCN3CCC(O)CC3)cc12
2.6 µM | COc1c(-c2ccccc2)oc2ccc(OCCCCCCN3CCC(O)CC3)cc2c1=O

Each compound was assayed against T1, D(2) dopamine receptor (assay: Affinity towards dopamine D2 site was determined by competition studies using [3H]sulpiride in rat striatum.).
Type: tissue-based
Outline: as §1

Ki | SMILES
4.5 µM | O=c1cc(-c2ccccc2)oc2ccc(OCCCCCCN3CCCCC3)cc12

Each compound was assayed against T1, D(2) dopamine receptor (assay: Affinity towards dopamine receptor D2 site was determined by competition studies using [3H]sulpiride in rat striatum.).
Type: tissue-based
Outline: as §1

SMILES | Ki
Cc1c(-c2ccccc2)oc2ccc(OCCC/C=C/CN3CCC(O)CC3)cc2c1=O | 2.7 µM
CN(C)CCCOc1ccc2oc(-c3ccccc3)cc(=O)c2c1 | 3.6 µM
O=c1cc(-c2ccccc2)oc2ccc(OCCCCCCN3CCN(c4ccc(Cl)cc4)CC3)cc12 | 1.3 µM
NCCCCCCOc1ccc2oc(-c3ccccc3)cc(=O)c2c1 | 8.2 µM
O=c1cc(-c2ccccc2)oc2ccc(OCCCCCCN3CCN(c4ccccn4)CC3)cc12 | 3 µM
O=c1cc(C2CCCC2)oc2ccc(OCCCCCCN3CCC(O)CC3)cc12 | 21 µM
CN(CCO)CCCCCCOc1ccc2oc(-c3ccccc3)cc(=O)c2c1 | 4.5 µM
O=c1cc(-c2ccccc2)oc2ccc(OCCCCCCN3CC=C(c4ccc(Cl)cc4)CC3)cc12 | 1.3 µM
O=c1cc(C2CCC2)oc2ccc(OCCCCCCN3CCC(O)CC3)cc12 | 14 µM
O=c1cc(-c2ccccc2)oc2ccc(OCCCCCCN3CCC(n4c(O)nc5ccccc54)CC3)cc12 | 0.22 µM
O=C1NCN(c2ccccc2)C12CCN(CCCCCCOc1ccc3oc(-c4ccccc4)cc(=O)c3c1)CC2 | 0.18 µM
O=c1cc(C2CCCCC2)oc2ccc(OCCCCCN3CCC(O)CC3)cc12 | 12 µM
CN(CCCCCCOc1ccc2oc(-c3ccccc3)cc(=O)c2c1)Cc1ccccc1 | 1.8 µM
O=c1cc(-c2ccccc2)oc2ccc(OCCCCCCN3CCC(O)(c4ccc(Cl)cc4)CC3)cc12 | 0.99 µM
CCN(CC)CCCCCCOc1ccc2oc(-c3ccccc3)cc(=O)c2c1 | 3.6 µM

The next lines start with the values.

Ki | SMILES
18 µM | O=c1cc(-c2ccccc2)oc2ccc(OCCCCCCN3CCOCC3)cc12
8.3 µM | O=c1cc(-c2ccccc2)oc2ccc(OCCCCCCN3CCN(CCO)CC3)cc12
2.3 µM | O=c1cc(-c2ccccc2)oc2ccc(OCCCCCCN3CCCCCC3)cc12
4 µM | O=c1cc(-c2cccs2)oc2ccc(OCCCCCCN3CCC(O)CC3)cc12
6.9 µM | O=c1cc(-c2ccncc2)oc2ccc(OCCCCCCN3CCC(O)CC3)cc12
2.7 µM | Cc1c(-c2ccccc2)oc2ccc(OCCCCCCN3CCC(O)CC3)cc2c1=O
5.1 µM | O=c1cc(-c2ccccc2)oc2cccc(OCCCCCN3CCC(O)CC3)c12
8.4 µM | O=c1cc(-c2ccccc2)oc2cccc(OCCCN3CCC(O)CC3)c12
11 µM | O=c1cc(-c2cccc(F)c2)oc2ccc(OCCCCCCN3CCC(O)CC3)cc12
4.2 µM | COc1ccc(-c2cc(=O)c3cc(OCCCCCN4CCC(O)CC4)ccc3o2)cc1
3.7 µM | COc1ccc(-c2cc(=O)c3cc(OCCCCCCN4CCC(O)CC4)ccc3o2)cc1
0.7 µM | CCOC(=O)C1CCCN(CCCCCCOc2ccc3oc(-c4ccccc4)cc(=O)c3c2)C1 (stereo not given)
4.1 µM | O=c1cc(-c2ccccc2Cl)oc2ccc(OCCCCCCN3CCC(O)CC3)cc12
11 µM | O=c1cc(-c2ccc(Cl)cc2)oc2ccc(OCCCCCCN3CCC(O)CC3)cc12
3.8 µM | O=c1cc(-c2cccnc2)oc2ccc(OCCCCCCN3CCC(O)CC3)cc12
2.8 µM | CCOC(=O)C1CCN(CCCCCCOc2ccc3oc(-c4ccccc4)cc(=O)c3c2)CC1
9.5 µM | COc1cccc(-c2cc(=O)c3cc(OCCCCCCN4CCC(O)CC4)ccc3o2)c1
9.5 µM | O=c1cc(-c2ccccc2)oc2cccc(OCCCCN3CCC(O)CC3)c12
6.2 µM | COc1cccc(-c2cc(=O)c3cc(OCCCCCN4CCC(O)CC4)ccc3o2)c1
6.1 µM | O=c1cc(-c2ccccc2)oc2cccc(OCCCCCCN3CCC(O)CC3)c12
3.8 µM | O=c1cc(-c2ccc(F)cc2)oc2ccc(OCCCCCCN3CCC(O)CC3)cc12
6.4 µM | O=c1cc(-c2cccc(Cl)c2)oc2ccc(OCCCCCCN3CCC(O)CC3)cc12
